A word on the IC50: it is the point on the concentration scale where inhibition reaches its midpoint. A lower IC50 goes with higher potency.

Drawing on ChEMBL document CHEMBL1127568, “A new series of PDGF receptor tyrosine kinase inhibitors: 3-substituted quinoline derivatives” (J Med Chem, 1994), this text covers IC50 for 32 molecules.

Assay [1] concerns the target T1, Platelet-derived growth factor receptor (Homo sapiens, UniProt P09619+P16234). Put plainly: Inhibition of isolated human PDGF receptor phosphorylation. It counts as protein-complex assay.
Assay [2] concerns the target Epidermal growth factor receptor (Homo sapiens, UniProt P00533). Briefly: Concentration required to inhibit phosphorylation of isolated human epidermal growth factor tyrosine kinase receptor by 50%.
Assay [3] has as its target T1, Platelet-derived growth factor receptor. Put plainly: Inhibition of human PDGF receptor phosphorylation; 0.008-0.07. It counts as protein-complex assay.
For assay [4] the target is unchanged. Put plainly: Inhibition of human PDGF receptor phosphorylation; 0.02-0.04. It counts as protein-complex assay. The procedure, abridged:
(§1)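 PDGF receptor from NIH 3T3 cell lysates (cells made quiescent 24 h in 0.5% calf serum), stimulated with 10 ng/mL PDGF for 30 min at 4 °C and immunoprecipitated on Protein A beads. Each compound ran in at least two dose-response assays.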

In assay [5] the target is cAMP-dependent protein kinase (PKA) (Homo sapiens, UniProt P22694+P17612+P22612). Briefly: Test for the inhibition of protein kinase A. The class given is protein assay.
Assay [6] has as its target T1, Platelet-derived growth factor receptor. Briefly: Inhibition of human PDGF receptor phosphorylation; 0.01-0.02. It counts as protein-complex assay.
Assay [7] shares this target. Briefly: Inhibition of human PDGF receptor phosphorylation; 20-30. It counts as protein-complex assay.
Assay [8] has the same target. Put plainly: Inhibition of human PDGF receptor phosphorylation; 1-2. The class given is protein-complex assay. Put shortly: as §1
The target is the same in assay [9]. Briefly: Inhibition of human PDGF receptor phosphorylation; 0.1-0.5. It counts as protein-complex assay. Put shortly: as §1
For assay [10] the target is unchanged. Put plainly: Inhibition of human PDGF receptor phosphorylation; 0.3-0.5. It counts as protein-complex assay. The procedure, abridged: as §1
For assay [11] the target is unchanged. Briefly: Inhibition of human PDGF receptor phosphorylation; 0.2-0.8. The class given is protein-complex assay. Put shortly: (§2)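 Receptor from quiescent NIH 3T3 cell lysates (24 h in 0.5% calf serum before lysis), stimulated with 10 ng/mL PDGF for 30 min at 4 °C, then immunoprecipitated with anti-PDGF receptor antibody on Protein A beads. Compound pre-incubated 10 min at 4 °C in 50 mM Tris, 10 mM MnCl2, pH 7.5. At least two dose-response assays per compound.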

Assay [12] has the same target. Put plainly: Inhibition of human PDGF receptor phosphorylation; 0.7-5. The class given is protein-complex assay. The procedure, abridged:
as §1

Assay [13] has the same target. Briefly: Inhibition of human PDGF receptor phosphorylation; 0.2-0.4. It counts as protein-complex assay. Put shortly:
as §1

For assay [14] the target is unchanged. Briefly: Inhibition of human PDGF receptor phosphorylation; 0.1-0.4. The class given is protein-complex assay. Put shortly:
as §1

For assay [15] the target is unchanged. Briefly: Inhibition of human PDGF receptor phosphorylation; 0.04-0.07. It counts as protein-complex assay. Put shortly:
as §2

Assay [16] has the same target. Briefly: Inhibition of human PDGF receptor phosphorylation; 0.015-0.03. It counts as protein-complex assay. The procedure, abridged:
as §1

For assay [17] the target is unchanged. Put plainly: Inhibition of human PDGF receptor phosphorylation; 0.5-3. The class given is protein-complex assay.
For assay [18] the target is unchanged. Briefly: Inhibition of human PDGF receptor phosphorylation; 0.02-0.05. The class given is protein-complex assay. Put shortly:
as §1

For assay [19] the target is unchanged. Put plainly: Inhibition of human PDGF receptor phosphorylation; 0.1-0.2. The class given is protein-complex assay. Put shortly: as §1
For assay [20] the target is unchanged. Briefly: Inhibition of human PDGF receptor phosphorylation; 0.15-0.5. It counts as protein-complex assay. Put shortly:
as §1

Assay [21] has the same target. Briefly: Inhibition of human PDGF receptor phosphorylation; 0.5-2. The class given is protein-complex assay.
Assay [22] shares this target. Put plainly: Inhibition of human PDGF receptor phosphorylation; 0.09-0.2. It counts as protein-complex assay. Put shortly:
as §1

Assay [23] has the same target. Briefly: Inhibition of human PDGF receptor phosphorylation; 0.003-0.005. The class given is protein-complex assay.
The target is the same in assay [24]. Briefly: Inhibition of human PDGF receptor phosphorylation; 1-7. The class given is protein-complex assay.
The target is the same in assay [25]. Put plainly: Inhibition of human PDGF receptor phosphorylation; 2-4. The class given is protein-complex assay.
The target is the same in assay [26]. Put plainly: Inhibition of human PDGF receptor phosphorylation; 0.002-0.06. It counts as protein-complex assay. The procedure, abridged:
as §1

For assay [27] the target is unchanged. Put plainly: Inhibition of human PDGF receptor phosphorylation; 0.035-0.06. It counts as protein-complex assay. The procedure, abridged: as §1
Assay [28] has the same target. Briefly: Inhibition of human PDGF receptor phosphorylation; 0.2-0.6. It counts as protein-complex assay. The procedure, abridged: as §1
Assay [29] has the same target. Put plainly: Inhibition of human PDGF receptor phosphorylation; 0.07-0.15. The class given is protein-complex assay.
For assay [30] the target is unchanged. Put plainly: Inhibition of human PDGF receptor phosphorylation; 0.007-0.03. It counts as protein-complex assay.
Assay [31] shares this target. Briefly: Inhibition of human PDGF receptor phosphorylation; 0.001-0.015. The class given is protein-complex assay.
The target is the same in assay [32]. Briefly: Inhibition of human PDGF receptor phosphorylation; 0.001-0.005. The class given is protein-complex assay. Put shortly: as §1

Sequence of Epidermal growth factor receptor (P00533 whole entry): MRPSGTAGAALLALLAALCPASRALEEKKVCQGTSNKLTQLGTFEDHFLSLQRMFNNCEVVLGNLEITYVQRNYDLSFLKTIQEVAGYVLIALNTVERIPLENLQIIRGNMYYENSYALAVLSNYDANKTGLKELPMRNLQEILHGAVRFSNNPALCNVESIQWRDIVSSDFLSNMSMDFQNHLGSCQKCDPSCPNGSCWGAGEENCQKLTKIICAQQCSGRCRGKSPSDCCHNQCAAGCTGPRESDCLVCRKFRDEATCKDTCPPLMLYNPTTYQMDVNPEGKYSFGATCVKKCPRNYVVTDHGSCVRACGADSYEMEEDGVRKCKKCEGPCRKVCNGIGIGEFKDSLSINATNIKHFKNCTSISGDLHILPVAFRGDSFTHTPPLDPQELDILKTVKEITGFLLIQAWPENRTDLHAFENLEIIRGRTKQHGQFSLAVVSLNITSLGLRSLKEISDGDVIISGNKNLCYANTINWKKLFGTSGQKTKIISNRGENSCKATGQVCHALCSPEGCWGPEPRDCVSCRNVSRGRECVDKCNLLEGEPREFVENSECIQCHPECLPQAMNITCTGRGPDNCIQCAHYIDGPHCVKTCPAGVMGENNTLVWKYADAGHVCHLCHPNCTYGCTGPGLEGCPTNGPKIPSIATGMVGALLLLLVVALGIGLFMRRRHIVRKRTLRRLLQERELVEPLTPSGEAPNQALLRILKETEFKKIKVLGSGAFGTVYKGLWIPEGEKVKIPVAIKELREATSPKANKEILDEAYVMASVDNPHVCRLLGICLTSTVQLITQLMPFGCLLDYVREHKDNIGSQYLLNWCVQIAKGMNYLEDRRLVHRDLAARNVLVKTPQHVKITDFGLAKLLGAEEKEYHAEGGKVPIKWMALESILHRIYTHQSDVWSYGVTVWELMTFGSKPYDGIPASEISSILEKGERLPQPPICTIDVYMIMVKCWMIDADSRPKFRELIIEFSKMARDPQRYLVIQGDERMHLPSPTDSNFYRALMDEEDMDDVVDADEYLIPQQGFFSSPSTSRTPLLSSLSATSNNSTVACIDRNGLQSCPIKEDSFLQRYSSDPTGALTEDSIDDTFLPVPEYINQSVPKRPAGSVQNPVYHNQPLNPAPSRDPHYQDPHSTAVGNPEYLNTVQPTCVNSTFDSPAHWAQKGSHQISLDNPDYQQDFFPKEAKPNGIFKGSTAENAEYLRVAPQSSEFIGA

As to `COc1cc2cc(-c3ccc(-c4ccccc4)cc3)cnc2cc1OC`, the IC50 is above 50 µM in assay [1] and above 20 µM in assay [2].

With `COc1cc2cc(-c3ccc(N(C)C)cc3)cnc2cc1OC`, the concentration for half-maximal inhibition (IC50) is 10 µM in [1] and above 20 µM in assay [2].

Consider `COc1ccc(-c2cnc3cc(OC)c(OC)cc3c2)cn1`, for which the half-maximal inhibitory concentration (IC50) in assay [2] is above 20 µM; in assay [3] it was 70 nM.

For the molecule `COc1cc2cc(C3=CCCC3)cnc2cc1OC`, the 50% inhibitory concentration (IC50) in [4] was 40 nM; in assay [2] it was above 20 µM.

Regarding `COc1cc2cc(-c3ccsc3)cnc2cc1OC`, the half-maximal inhibitory concentration (IC50) in assay [5] is above 200 µM; in [2], above 20 µM; in [6], 20 nM.

`COc1cc2cccnc2cc1OC`: the IC50 is above 20 µM in assay [2] and 30 µM in assay [7].

Turning to `Clc1cc2cc(-c3ccsc3)cnc2cc1Cl`, the half-inhibitory concentration (IC50) is above 20 µM in assay [2] and 2000 nM in [8].

As for `COc1cc2cc(C3CCCC3)cnc2cc1OC`, the values for the 50% inhibitory concentration (IC50) in assay [9] and in assay [2] were 500 nM and above 20 µM, respectively.

Regarding `COc1cc2cc(CCC3CCCCC3)cnc2cc1OC`, the IC50 in assay [2] was above 20 µM; in [10] it was 500 nM.

With `COc1ccc(CCc2cnc3cc(OC)c(OC)cc3c2)cc1`, the IC50 in assay [2] was above 20 µM; in assay [11], 800 nM.

In turn, `COc1cc2cc(-c3ccc(C(=O)O)cc3)cnc2cc1OC` had an IC50 in assay [12] of 5 µM.

Take `COc1cc2cc(-c3cc(F)c(OC)c(F)c3)cnc2cc1OC`: the IC50 is above 20 µM in [2] and 400 nM in assay [13].

In the case of `COc1ccc(-c2cnc3cc(OC)c(OC)cc3c2)cc1C`, the 50% inhibitory concentration (IC50) was 400 nM in [14] and above 20 µM in assay [2].

As to `COc1cc2cc(OCc3ccccc3)cnc2cc1OC`, the IC50 is above 20 µM in assay [2] and 70 nM in assay [15].

Regarding `COc1cc2cc(-c3ccc(=O)[nH]c3)cnc2cc1OC`, the 50% inhibitory concentration (IC50) in assay [16] is 30 nM; in [2], above 20 µM.

For the molecule `COc1ccc(/C=C(\C#N)c2cccnc2)cc1OC`, the 50% inhibitory concentration (IC50) turned out to be 0.7 µM in [2] and 3 µM in assay [17].

For the molecule `COc1cc2cc(C#Cc3ccccc3)cnc2cc1OC`, the IC50 in [2] is above 20 µM; in [18], 50 nM.

As for `CCOC(=O)c1ccc(-c2cnc3cc(OC)c(OC)cc3c2)cc1`, 200 nM corresponded to half-maximal inhibition in assay [19] (IC50).

Regarding `COc1cc2cc(-c3ccc(OC)c([N+](=O)[O-])c3)cnc2cc1OC`, the IC50 is above 20 µM in assay [2] and 500 nM in assay [20].

As to `COc1cc2cc(-c3ccc(C)cc3)cnc2cc1OC`, the 50% inhibitory concentration (IC50) in [2] is above 20 µM; in [21], 2000 nM.

Consider `COc1cc2cc(-c3ccc(F)c(F)c3)cnc2cc1OC`, for which the IC50 in assay [2] was above 20 µM; in [22], 200 nM.

With `COc1ccc(-c2cnc3cc(OC)c(OC)cc3c2)cc1F`, the results for the half-maximal inhibitory concentration (IC50) in [23] and in assay [2] were 5 nM and above 20 µM, respectively.

With `COc1cc2cc(-c3ccc(Cl)c(Cl)c3)cnc2cc1OC`, the IC50 in assay [24] was 7 µM; in assay [2], above 20 µM.

On to `COc1ccc(-c2cnc3cc(OC)c(OC)cc3c2)c(OC)c1`, for which the IC50 in [1] is above 50 µM; in assay [2] it was above 20 µM.

In assay [25], `Fc1cc2cc(-c3ccsc3)cnc2cc1F` returned an IC50 of 4 µM.

Consider `COc1ccc2cc(-c3ccsc3)cnc2c1`, for which the values for the half-maximal inhibitory concentration (IC50) in assay [2] and in assay [26] were above 20 µM and 60 nM, respectively.

As for `COc1cc2cc(-c3ccc(F)cc3)cnc2cc1OC`, the half-inhibitory concentration (IC50) in assay [27] is 60 nM; in assay [2], above 20 µM.

As to `c1cc(-c2cnc3cc4c(cc3c2)OCO4)cs1`, the values for the IC50 in assay [2] and in assay [28] were above 20 µM and 600 nM, respectively.

As for `COc1cc2cc(-c3ccc([N+](=O)[O-])cc3)cnc2cc1OC`, the concentration for half-maximal inhibition (IC50) in assay [2] was above 20 µM; in assay [29] it was 150 nM.

With `COc1cc2cc(-c3ccc(Cl)s3)cnc2cc1OC`, the half-maximal inhibitory concentration (IC50) in assay [30] was 30 nM; in assay [2], above 20 µM.

With `COc1ccc(-c2cnc3cc(OC)c(OC)cc3c2)cc1`, the results for the IC50 in [31], in [5] and in assay [2] were 15 nM, above 200 µM and above 20 µM, respectively.

For the molecule `COc1cc2cc(/C=C/c3ccccc3)cnc2cc1OC`, the IC50 in assay [32] is 5 nM; in [2], above 20 µM.
